Measured values published in ChEMBL document CHEMBL1140994, “Ranking the selectivity of PubChem screening hits by activity-based protein profiling: MMP13 as a case study” (Bioorg Med Chem, 2009).
The source made the active and inactive calls. No cut-off for these calls is given here.

Columns and labels:
Collagenase 3 [1] = molecular target: T1, Collagenase 3 (Homo sapiens, UniProt P45452); experiment: Inhibition of human recombinant MMP13 by HxBPyne probe-based competitive activity based protein profiling assay
[2] = molecular target: T2, Matrix metalloproteinase-9 (Homo sapiens, UniProt P14780); experiment: Inhibition of human recombinant MMP9 by fluorogenic substrate assay
Summary of the method: (§1)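 Enzyme (MMP8 6 nM, MMP9 2 nM, MMP13 1.5 nM final) preincubated with inhibitor 30 min in 50 mM HEPES pH 7.5, 10 mM CaCl2, 0.05% Brij-35, at RT. Mca-PLGL-Dpa-AR-NH2 added at 5 μM; fluorescence (ex 328/em 393 nm) read each minute for 10 min. Initial rates by linear least squares; IC50 from variable-slope sigmoidal fit. Triplicate; mean with 95% CI.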

[3] = molecular target: Matrix metalloproteinase-24 (Homo sapiens) (UniProt Q9Y5R2); experiment: Inhibition of human recombinant MMP24 at 200 uM by HxBPyne probe-based competitive activity based protein profiling assay in presence of 5 uM HxBpane competitor
Summary of the method: (§2)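 Recombinant enzyme at 0.5 μM final in mouse liver soluble proteome (1 mg protein/mL in PBS). HxBPyne probe cocktail 0.5 μM total final, with inhibitor 200 μM or DMSO. Preincubated 30 min on ice, then UV 365 nm for 1 h on ice. Rhodamine-azide click chemistry, 1 h RT in dark. SDS-PAGE with in-gel fluorescence; band intensity given as % of DMSO control.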

[4] = molecular target: T3, A disintegrin and metalloproteinase with thrombospondin motifs 5 (Homo sapiens) (UniProt Q9UNA0); experiment: Inhibition of human recombinant ADAMTS5 at 200 uM by HxBPyne probe-based competitive activity based protein profiling assay in presence of 5 uM HxBpane competitor; summary of the method: as §2
T3 sequence (whole entry): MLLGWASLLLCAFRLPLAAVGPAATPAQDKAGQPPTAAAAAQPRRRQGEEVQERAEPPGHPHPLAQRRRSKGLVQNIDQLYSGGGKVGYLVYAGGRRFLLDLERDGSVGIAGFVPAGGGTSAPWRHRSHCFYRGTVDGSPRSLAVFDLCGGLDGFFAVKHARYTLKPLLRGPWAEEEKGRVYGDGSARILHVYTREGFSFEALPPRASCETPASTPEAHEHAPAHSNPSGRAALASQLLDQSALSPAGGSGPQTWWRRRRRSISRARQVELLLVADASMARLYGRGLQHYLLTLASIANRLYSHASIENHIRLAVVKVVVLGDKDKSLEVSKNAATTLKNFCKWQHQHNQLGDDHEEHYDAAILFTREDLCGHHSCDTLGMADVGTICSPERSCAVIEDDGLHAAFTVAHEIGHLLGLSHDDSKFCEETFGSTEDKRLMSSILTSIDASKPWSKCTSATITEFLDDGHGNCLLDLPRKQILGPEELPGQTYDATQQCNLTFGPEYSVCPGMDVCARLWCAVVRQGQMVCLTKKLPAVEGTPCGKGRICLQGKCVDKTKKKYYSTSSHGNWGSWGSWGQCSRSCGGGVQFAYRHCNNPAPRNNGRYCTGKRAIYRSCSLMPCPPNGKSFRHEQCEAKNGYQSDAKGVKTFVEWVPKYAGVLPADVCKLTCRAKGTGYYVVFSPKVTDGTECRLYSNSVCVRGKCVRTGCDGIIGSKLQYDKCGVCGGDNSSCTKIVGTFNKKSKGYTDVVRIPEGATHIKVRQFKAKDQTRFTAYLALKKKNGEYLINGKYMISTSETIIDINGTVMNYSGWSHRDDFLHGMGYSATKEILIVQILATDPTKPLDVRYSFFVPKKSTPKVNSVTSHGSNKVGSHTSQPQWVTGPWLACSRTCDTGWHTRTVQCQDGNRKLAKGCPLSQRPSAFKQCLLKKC

[5] = molecular target: T4, Stromelysin-3 (Homo sapiens) (UniProt P24347); experiment: Inhibition of human recombinant MMP11 at 200 uM by HxBPyne probe-based competitive activity based protein profiling assay in presence of 5 uM HxBpane competitor; summary of the method: as §2
T4 sequence (whole entry): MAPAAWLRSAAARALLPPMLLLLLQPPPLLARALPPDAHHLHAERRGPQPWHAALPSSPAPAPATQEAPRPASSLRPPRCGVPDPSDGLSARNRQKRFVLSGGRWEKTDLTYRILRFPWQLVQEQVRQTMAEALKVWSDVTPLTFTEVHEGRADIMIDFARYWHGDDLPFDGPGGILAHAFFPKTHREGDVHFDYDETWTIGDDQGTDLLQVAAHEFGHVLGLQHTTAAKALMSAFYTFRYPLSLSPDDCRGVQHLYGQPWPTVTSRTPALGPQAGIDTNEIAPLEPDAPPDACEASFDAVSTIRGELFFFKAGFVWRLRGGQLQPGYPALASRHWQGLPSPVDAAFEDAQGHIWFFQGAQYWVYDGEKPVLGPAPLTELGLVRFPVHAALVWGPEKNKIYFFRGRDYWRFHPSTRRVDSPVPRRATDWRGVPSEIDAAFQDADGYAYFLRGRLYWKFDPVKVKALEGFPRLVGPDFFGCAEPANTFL

[6] = molecular target: 72 kDa type IV collagenase (Homo sapiens) (UniProt P08253); experiment: Inhibition of human recombinant MMP2 at 200 uM by HxBPyne probe-based competitive activity based protein profiling assay in presence of 5 uM HxBpane competitor; summary of the method: as §2
[7] = molecular target: Stromelysin-2 (Homo sapiens) (UniProt P09238); experiment: Inhibition of human recombinant MMP10 at 200 uM by HxBPyne probe-based competitive activity based protein profiling assay in presence of 5 uM HxBpane competitor; summary of the method: as §2
[8] = molecular target: Stromelysin-1 (Homo sapiens) (UniProt P08254); experiment: Inhibition of human recombinant MMP3 at 200 uM by HxBPyne probe-based competitive activity based protein profiling assay in presence of 5 uM HxBpane competitor; summary of the method: as §2
[9] = molecular target: Matrix metalloproteinase-16 (Homo sapiens) (UniProt P51512); experiment: Inhibition of human recombinant MMP16 at 200 uM by HxBPyne probe-based competitive activity based protein profiling assay in presence of 5 uM HxBpane competitor; summary of the method: as §2
[10] = molecular target: Macrophage metalloelastase (Homo sapiens) (UniProt P39900); experiment: Inhibition of human recombinant MMP12 at 200 uM by HxBPyne probe-based competitive activity based protein profiling assay in presence of 5 uM HxBpane competitor; summary of the method: as §2
Neutrophil collagenase [11] = molecular target: T5, Neutrophil collagenase (Homo sapiens, UniProt P22894); experiment: Inhibition of human recombinant MMP8 at 200 uM by HxBPyne probe-based competitive activity based protein profiling assay in presence of 5 uM HxBpane competitor; summary of the method: as §2
Target sequence in this assay (P22894 101-467 limits assumed): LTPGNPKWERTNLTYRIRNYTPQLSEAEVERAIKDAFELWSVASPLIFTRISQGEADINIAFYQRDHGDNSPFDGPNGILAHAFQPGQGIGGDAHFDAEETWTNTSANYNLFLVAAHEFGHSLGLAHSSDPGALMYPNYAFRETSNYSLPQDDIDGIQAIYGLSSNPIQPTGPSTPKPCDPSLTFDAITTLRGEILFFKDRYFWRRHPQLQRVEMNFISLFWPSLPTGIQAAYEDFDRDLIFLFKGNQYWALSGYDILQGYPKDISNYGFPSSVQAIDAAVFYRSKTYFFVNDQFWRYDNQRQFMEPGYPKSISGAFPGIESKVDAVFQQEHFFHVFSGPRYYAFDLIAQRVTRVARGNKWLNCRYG

[12] = molecular target: Matrix metalloproteinase-14 (Homo sapiens) (UniProt P50281); experiment: Inhibition of human recombinant MMP14 at 200 uM by HxBPyne probe-based competitive activity based protein profiling assay in presence of 5 uM HxBpane competitor; summary of the method: as §2
Collagenase 3 [13] = molecular target: T1, Collagenase 3; experiment: Inhibition of human recombinant MMP13 by fluorogenic substrate assay
Neutrophil collagenase [14] = molecular target: T5, Neutrophil collagenase; experiment: Inhibition of human recombinant MMP8 by fluorogenic substrate assay; summary of the method: as §1
Target sequence in this assay (P22894 whole entry): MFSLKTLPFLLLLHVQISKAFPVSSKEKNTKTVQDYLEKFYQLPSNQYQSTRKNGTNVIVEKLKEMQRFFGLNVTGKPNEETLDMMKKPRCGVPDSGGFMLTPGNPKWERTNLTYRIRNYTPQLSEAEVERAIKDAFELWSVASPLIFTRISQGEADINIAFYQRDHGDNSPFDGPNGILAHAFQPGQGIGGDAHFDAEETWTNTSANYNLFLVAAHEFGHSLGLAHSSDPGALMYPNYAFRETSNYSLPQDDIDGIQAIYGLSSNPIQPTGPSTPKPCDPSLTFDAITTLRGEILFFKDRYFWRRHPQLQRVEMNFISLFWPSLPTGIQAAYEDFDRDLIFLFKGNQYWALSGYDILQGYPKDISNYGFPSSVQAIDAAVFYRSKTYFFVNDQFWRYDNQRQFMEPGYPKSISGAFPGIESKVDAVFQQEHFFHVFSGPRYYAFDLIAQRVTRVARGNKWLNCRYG

[15] = molecular target: Matrix metalloproteinase-15 (Homo sapiens) (UniProt P51511); experiment: Inhibition of human recombinant MMP15 at 200 uM by HxBPyne probe-based competitive activity based protein profiling assay in presence of 5 uM HxBpane competitor; summary of the method: as §2
[16] = molecular target: T2, Matrix metalloproteinase-9; experiment: Inhibition of human recombinant MMP9 at 200 uM by HxBP-Rh probe-based competitive activity based protein profiling assay in presence of 200 uM HxBP-alkyne
Summary of the method: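 Enzyme 0.5 μM final, in PBS (ADAMTS4, neprilysin) or in 1 mg/mL mouse liver soluble proteome (MMP9). HxBP-Rh probe 0.5 μM final with 200 μM inhibitor or DMSO. Preincubated 30 min on ice, UV 365 nm 1 h on ice. Deglycosylated with PNGase F, then SDS-PAGE with fluorescence scanning. Activity given relative to DMSO control.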

[17] = molecular target: T6, Disintegrin and metalloproteinase domain-containing protein 8 (Homo sapiens) (UniProt P78325); experiment: Inhibition of human recombinant ADAM8 at 200 uM by HxBPyne probe-based competitive activity based protein profiling assay in presence of 5 uM HxBpane competitor; summary of the method: as §2
T6 sequence (whole entry): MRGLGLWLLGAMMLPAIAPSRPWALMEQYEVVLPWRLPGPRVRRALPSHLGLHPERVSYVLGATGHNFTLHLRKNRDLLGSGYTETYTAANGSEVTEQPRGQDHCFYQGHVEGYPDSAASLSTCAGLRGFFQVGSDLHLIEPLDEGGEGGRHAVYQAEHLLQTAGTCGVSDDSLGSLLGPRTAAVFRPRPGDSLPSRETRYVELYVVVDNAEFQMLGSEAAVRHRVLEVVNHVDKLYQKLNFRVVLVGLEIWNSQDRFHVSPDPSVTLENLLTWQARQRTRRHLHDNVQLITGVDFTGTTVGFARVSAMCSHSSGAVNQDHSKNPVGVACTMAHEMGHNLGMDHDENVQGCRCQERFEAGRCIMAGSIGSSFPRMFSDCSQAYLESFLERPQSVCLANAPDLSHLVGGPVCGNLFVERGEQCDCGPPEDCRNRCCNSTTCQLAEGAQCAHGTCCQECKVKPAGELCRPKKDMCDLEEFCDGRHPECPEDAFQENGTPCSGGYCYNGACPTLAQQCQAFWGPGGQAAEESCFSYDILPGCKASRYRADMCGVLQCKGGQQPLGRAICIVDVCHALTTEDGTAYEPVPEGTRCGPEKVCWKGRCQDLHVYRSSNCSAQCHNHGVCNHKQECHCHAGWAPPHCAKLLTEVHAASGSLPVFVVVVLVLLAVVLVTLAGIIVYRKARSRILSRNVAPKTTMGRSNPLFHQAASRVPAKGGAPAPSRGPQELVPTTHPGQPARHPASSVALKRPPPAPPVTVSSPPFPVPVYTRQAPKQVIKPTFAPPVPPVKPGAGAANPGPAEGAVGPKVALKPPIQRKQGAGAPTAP

T2 sequence (P14780 whole entry): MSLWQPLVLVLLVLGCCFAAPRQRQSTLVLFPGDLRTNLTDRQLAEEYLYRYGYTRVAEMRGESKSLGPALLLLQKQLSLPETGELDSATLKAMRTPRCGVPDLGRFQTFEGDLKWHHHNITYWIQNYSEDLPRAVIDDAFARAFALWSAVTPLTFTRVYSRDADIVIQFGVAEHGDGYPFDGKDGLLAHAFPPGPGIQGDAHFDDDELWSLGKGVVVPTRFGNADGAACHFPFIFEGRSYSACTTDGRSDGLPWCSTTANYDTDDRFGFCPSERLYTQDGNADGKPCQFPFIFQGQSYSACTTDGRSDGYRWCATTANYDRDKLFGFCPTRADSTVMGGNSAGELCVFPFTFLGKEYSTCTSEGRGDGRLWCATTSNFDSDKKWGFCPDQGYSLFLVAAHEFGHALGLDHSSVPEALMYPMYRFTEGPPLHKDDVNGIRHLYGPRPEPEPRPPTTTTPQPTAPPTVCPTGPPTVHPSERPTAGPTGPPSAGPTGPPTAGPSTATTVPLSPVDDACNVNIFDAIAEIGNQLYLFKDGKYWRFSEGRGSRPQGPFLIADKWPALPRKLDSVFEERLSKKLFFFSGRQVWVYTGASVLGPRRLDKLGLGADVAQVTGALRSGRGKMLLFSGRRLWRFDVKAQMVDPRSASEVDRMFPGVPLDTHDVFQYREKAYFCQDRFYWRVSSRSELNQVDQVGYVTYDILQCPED
Chain of Stromelysin-1 (Homo sapiens) (P08254 100-477 limits assumed): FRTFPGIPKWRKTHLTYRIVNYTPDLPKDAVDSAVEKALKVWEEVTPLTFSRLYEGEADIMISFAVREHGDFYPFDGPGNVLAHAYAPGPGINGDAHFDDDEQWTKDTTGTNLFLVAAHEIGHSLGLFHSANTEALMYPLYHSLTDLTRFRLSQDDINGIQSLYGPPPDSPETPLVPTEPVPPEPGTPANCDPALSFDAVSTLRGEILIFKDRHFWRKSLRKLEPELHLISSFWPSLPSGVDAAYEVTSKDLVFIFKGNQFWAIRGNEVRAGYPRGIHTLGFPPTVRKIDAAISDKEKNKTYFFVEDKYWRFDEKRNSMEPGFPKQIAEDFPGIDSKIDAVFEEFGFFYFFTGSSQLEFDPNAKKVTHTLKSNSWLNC
Chain of 72 kDa type IV collagenase (Homo sapiens) (P08253 110-660 limits assumed): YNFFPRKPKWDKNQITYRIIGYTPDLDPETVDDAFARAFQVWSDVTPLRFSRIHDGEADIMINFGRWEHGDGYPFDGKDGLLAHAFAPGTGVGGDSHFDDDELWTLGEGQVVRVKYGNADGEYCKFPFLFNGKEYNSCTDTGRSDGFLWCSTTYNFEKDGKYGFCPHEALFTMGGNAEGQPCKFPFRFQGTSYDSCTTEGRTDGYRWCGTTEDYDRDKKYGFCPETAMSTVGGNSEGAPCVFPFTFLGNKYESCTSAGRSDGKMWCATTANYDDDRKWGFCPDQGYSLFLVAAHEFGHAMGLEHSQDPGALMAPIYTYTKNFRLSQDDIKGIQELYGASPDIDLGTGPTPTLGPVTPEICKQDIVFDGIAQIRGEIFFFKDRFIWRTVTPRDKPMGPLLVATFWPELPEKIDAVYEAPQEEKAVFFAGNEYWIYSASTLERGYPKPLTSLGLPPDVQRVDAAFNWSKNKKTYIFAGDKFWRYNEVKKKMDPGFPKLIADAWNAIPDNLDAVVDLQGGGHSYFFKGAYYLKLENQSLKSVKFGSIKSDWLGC
Chain of Macrophage metalloelastase (Homo sapiens) (P39900 106-470 limits assumed): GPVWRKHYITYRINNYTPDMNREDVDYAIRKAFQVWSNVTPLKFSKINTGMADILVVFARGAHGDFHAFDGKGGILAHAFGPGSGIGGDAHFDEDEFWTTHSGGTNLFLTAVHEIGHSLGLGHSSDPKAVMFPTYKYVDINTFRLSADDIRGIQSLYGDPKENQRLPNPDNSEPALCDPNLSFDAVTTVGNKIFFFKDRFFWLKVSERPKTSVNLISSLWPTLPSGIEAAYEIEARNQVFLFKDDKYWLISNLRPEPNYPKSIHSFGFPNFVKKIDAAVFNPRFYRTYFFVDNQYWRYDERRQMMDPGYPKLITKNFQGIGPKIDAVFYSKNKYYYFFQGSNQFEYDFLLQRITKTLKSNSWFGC
Chain of Stromelysin-2 (Homo sapiens) (P09238 99-476 limits assumed): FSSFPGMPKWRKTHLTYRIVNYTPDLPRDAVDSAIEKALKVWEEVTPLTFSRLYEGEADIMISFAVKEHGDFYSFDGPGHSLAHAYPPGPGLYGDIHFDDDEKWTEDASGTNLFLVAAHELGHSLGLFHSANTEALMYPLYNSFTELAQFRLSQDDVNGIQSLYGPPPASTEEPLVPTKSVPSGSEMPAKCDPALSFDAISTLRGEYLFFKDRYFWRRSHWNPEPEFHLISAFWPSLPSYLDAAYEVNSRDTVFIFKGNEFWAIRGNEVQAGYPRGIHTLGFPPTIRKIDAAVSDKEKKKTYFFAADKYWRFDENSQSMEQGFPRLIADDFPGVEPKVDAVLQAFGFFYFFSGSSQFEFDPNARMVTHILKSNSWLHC
Chain of Matrix metalloproteinase-15 (Homo sapiens) (P51511 132-669 limits assumed): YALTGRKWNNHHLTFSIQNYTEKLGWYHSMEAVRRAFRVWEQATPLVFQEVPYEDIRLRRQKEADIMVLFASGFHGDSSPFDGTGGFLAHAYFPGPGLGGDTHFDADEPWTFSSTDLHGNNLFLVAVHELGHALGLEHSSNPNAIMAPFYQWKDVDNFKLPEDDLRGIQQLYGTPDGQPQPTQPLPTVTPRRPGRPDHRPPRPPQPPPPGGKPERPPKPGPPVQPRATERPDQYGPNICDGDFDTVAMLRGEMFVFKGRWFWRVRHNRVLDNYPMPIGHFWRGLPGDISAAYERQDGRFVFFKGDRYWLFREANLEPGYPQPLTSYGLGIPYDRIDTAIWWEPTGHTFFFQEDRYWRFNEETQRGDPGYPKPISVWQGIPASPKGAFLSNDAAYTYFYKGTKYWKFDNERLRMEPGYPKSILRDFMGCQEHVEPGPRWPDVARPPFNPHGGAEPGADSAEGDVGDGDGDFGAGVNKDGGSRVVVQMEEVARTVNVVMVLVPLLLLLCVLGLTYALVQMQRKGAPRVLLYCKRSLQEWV
Chain of Matrix metalloproteinase-24 (Homo sapiens) (Q9Y5R2 whole entry): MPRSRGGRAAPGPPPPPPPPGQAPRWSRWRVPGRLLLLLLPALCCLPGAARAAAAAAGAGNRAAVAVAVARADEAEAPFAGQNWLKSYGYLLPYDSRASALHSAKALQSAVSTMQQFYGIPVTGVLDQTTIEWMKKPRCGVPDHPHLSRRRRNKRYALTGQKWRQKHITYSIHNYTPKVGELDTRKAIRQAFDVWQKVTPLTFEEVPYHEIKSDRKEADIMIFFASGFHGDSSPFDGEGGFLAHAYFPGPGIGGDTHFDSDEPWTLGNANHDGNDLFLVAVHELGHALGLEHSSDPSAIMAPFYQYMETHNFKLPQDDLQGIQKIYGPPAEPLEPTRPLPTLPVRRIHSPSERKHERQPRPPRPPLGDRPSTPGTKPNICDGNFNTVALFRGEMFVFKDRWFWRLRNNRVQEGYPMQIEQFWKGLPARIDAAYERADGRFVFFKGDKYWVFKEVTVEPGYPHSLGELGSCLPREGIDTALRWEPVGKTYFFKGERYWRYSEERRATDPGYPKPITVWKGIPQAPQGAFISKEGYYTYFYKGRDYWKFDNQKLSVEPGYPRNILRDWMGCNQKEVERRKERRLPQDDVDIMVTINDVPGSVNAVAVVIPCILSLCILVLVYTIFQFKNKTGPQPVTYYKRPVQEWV

Row | Compound | IC50 (Collagenase 3 [1]) [µM] | IC50 [2] [µM] | Activity [3] | Activity [4] | Activity [5] | Activity [6] | Activity [7] | Activity [8] | Activity [9] | Activity [10] | Activity (Neutrophil collagenase [11]) | Activity [12] | IC50 (Collagenase 3 [13]) [nM] | IC50 (Neutrophil collagenase [14]) [nM] | Activity [15] | Activity [16] | Activity [17]
1 | O=C(O)CCC(NS(=O)(=O)c1ccc(-c2ccccc2)cc1)C(=O)O (stereo unspecified) | 13 | 14 | Active | Active | Active | Active | Active | Active | Active | Active | Active | Active | 280 | 24 | Active | – | –
2 | CCCCCCOc1ccc(C(CC(=O)O)C(N)=O)cc1 (stereo unspecified) | 27 | 0.16 | – | – | – | Active | Active | Active | – | Active | Active | – | 1300 | 670 | – | Active | Active
